The record followed here is article PMC6815263 (European journal of medicinal chemistry, 2019).

Each structure is given as a SMILES string.

human TRPV1, sequence (Q8NER1 whole entry): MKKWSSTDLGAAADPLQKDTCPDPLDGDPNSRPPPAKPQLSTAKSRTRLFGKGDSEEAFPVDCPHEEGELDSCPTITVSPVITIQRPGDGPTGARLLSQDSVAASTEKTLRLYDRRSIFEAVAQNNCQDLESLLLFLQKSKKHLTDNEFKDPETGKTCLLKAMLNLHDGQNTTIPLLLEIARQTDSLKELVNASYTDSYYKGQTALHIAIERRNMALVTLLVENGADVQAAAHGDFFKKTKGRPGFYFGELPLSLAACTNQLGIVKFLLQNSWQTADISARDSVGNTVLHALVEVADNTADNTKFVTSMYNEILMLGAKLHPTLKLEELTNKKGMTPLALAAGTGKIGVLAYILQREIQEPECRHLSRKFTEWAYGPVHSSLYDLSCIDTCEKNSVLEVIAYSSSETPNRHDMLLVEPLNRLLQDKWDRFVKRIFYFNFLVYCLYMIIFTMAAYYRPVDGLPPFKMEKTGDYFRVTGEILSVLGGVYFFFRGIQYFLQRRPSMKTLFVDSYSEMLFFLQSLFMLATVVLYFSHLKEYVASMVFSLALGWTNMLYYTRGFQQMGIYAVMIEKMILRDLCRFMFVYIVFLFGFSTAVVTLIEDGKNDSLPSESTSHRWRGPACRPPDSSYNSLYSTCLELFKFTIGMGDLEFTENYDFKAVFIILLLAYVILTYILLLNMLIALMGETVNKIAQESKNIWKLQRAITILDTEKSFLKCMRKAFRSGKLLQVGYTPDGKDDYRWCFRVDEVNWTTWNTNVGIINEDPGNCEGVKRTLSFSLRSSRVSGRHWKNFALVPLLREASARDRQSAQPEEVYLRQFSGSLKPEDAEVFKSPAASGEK

One assay addresses human TRPV1 (Homo sapiens, UniProt Q8NER1). In words: 45Ca2+ uptake assay, antagonism of capsaicin.
Settings: not given
The assay is classed as cell-based.
In turn, `CC1CCN(c2nc(C(F)(F)F)ccc2CNC(=O)[C@@H](C)c2ccc(NS(C)(=O)=O)c(F)c2)CC1` [compound 1, reference compound] gave a Ki of 2.22 nM. Still for that read-out and setting: the same measure for `CC(C(=O)NCc1ccc(C(F)(F)F)cc1N1CCC(Cc2ccccc2)(N(C)C)CC1)c1ccc(NS(C)(=O)=O)c(F)c1` (centres unmarked) [compound 11, N-(2-(4-Benzyl-4-(dimethylamino)piperidin-1-yl)-4-(trifluoromethyl)benzyl)-2-(3-fluoro-4-(methylsulfonamido)phenyl)propanamide]: 8.2 nM; for `CN(C)C1(Cc2ccccc2)CCN(c2cc(C(F)(F)F)ccc2CNC(=O)Nc2ccc(CNS(C)(=O)=O)c(F)c2)CC1` [compound 15, N-(4-(3-(2-(4-Benzyl-4-(dimethylamino)piperidin-1-yl)-4-(trifluoromethyl)benzyl)-ureido)-2-fluorobenzyl)methanesulfonamide]: 25 nM; for `CN(C)C1(Cc2ccccc2)CCN(c2cc(C(F)(F)F)ccc2CNC(=O)NCc2ccc(NS(C)(=O)=O)c(F)c2)CC1` [compound 17, N-(4-((3-(2-(4-Benzyl-4-(dimethylamino)piperidin-1-yl)-4-(trifluoromethyl)benzyl)-ureido)-methyl)-2-fluorophenyl)methanesulfonamide]: 85.9 nM.

`CN(C)C1(Cc2ccccc2)CCN(c2cc(C(F)(F)F)ccc2CNC(=O)Nc2ccc(CO)c(F)c2)CC1` [compound 23, 1-(2-(4-Benzyl-4-(dimethylamino)piperidin-1-yl)-4-(trifluoromethyl)benzyl)-3-(3-fluoro-4-(hydroxymethyl)phenyl)urea] gave a Ki of 81 nM. Still for that read-out and setting: the same measure for `CN(C)C1(Cc2ccccc2)CCN(c2cc(C(F)(F)F)ccc2CNC(=O)Nc2ccc3c(c2)OCC3)CC1` [compound 33, 1-(2-(4-Benzyl-4-(dimethylamino)piperidin-1-yl)-4-(trifluoromethyl)benzyl)-3-(2,3-dihydrobenzofuran-6-yl)urea]: 31.3 nM. `CN(C)C1(Cc2ccccc2)CCN(c2cc(C(F)(F)F)ccc2CNC(=O)Nc2cccc3[nH]c(=O)ccc23)CC1` [compound 35, 1-(2-(4-Benzyl-4-(dimethylamino)piperidin-1-yl)-4-(trifluoromethyl)benzyl)-3-(2-oxo-1,2-dihydroquinolin-5-yl)urea] registered a Ki of 30.6 nM.

With `CN(C)C1(Cc2ccccc2)CCN(c2cc(C(F)(F)F)ccc2CNC(=O)Nc2ccc3cccnc3c2)CC1` [compound 44, 1-(2-(4-Benzyl-4-(dimethylamino)piperidin-1-yl)-4-(trifluoromethyl)benzyl)-3-(quinolin-7-yl)urea], the Ki was found to be 42 nM. The same measure, in the same setting: the same measure for `CN(C)C1(Cc2ccccc2)CCN(c2cc(C(F)(F)F)ccc2CNC(=O)Nc2ccc3ccncc3c2)CC1` [compound 45, 1-(2-(4-Benzyl-4-(dimethylamino)piperidin-1-yl)-4-(trifluoromethyl)benzyl)-3-(isoquinolin-7-yl)urea]: 56.1 nM; for `CN(C)C1(Cc2ccccc2)CCN(c2cc(C(F)(F)F)ccc2CNC(=O)Nc2ccc3cnccc3c2)CC1` [compound 46, 1-(2-(4-Benzyl-4-(dimethylamino)piperidin-1-yl)-4-(trifluoromethyl)benzyl)-3-(isoquinolin-6-yl)urea]: 156 nM.

`CN(C)C1(Cc2ccccc2)CCN(c2cc(C(F)(F)F)ccc2CNC(=O)Nc2cccc3ccncc23)CC1` [compound 47, 1-(2-(4-Benzyl-4-(dimethylamino)piperidin-1-yl)-4-(trifluoromethyl)benzyl)-3-(isoquinolin-8-yl)urea] came in with a Ki of 18.7 nM. For `CN(C)C1(Cc2ccccc2)CCN(c2cc(C(F)(F)F)ccc2CNC(=O)Nc2cccc3cnccc23)CC1` [compound 48, 1-(2-(4-Benzyl-4-(dimethylamino)piperidin-1-yl)-4-(trifluoromethyl)benzyl)-3-(isoquinolin-5-yl)urea], affinity was put at a Ki of 8.8 nM.

The next assay deals with mu-opioid receptor (MOR) (Homo sapiens, UniProt P35372). Briefly: MOR binding competition assay with [3H]DAMGO. To be noted: MOR binding Ki relative to morphine.
mu-opioid receptor (MOR), sequence (P35372 whole entry, species assumed): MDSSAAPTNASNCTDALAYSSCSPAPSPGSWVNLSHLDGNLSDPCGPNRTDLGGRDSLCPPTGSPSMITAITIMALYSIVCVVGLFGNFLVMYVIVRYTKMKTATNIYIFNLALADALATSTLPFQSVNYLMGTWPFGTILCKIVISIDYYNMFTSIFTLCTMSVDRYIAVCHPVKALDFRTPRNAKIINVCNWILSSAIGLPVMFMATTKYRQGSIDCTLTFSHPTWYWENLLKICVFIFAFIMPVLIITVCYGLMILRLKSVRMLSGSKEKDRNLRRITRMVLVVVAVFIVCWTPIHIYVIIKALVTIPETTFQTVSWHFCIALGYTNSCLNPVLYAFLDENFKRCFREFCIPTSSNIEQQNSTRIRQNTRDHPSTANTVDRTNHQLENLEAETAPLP
Consider `CN(C)C1(Cc2ccccc2)CCN(c2cc(C(F)(F)F)ccc2CNC(=O)Nc2cccc3ncccc23)CC1` [compound 49, 1-(2-(4-Benzyl-4-(dimethylamino)piperidin-1-yl)-4-(trifluoromethyl)benzyl)-3-(quinolin-5-yl)urea], for which the “fold less potent than morphine (MOR Ki)” value worked out at 5 fold.

In another assay the test system is ICR mice. Briefly: Formalin test. It is filed as in vivo, mouse. Conditions: 40 mg/kg i.p., formalin assay phase 2. Summed up:
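Male ICR mice (20-25 g, groups of 6-8) were housed at 22 ± 2 °C and 50 ± 5% humidity and acclimated to the chamber for at least 5 min. Test compound was given i.p. 30 min before 20 μL of 2% formalin in 0.9% saline was injected into the dorsal right hindpaw. Licking/biting time (s) was summed per 5-min block over 30 min: early phase 0-5 min, late phase 20-30 min.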
Turning to `CN(C)C1(Cc2ccccc2)CCN(c2cc(C(F)(F)F)ccc2CNC(=O)Nc2cccc3ncccc23)CC1` [compound 49, 1-(2-(4-Benzyl-4-(dimethylamino)piperidin-1-yl)-4-(trifluoromethyl)benzyl)-3-(quinolin-5-yl)urea], the “inhibition of pain behavior in phase 2” value is on record as “completely”.

What is called Ki is the dissociation constant of the complex between target and ligand, obtained from inhibition or displacement. Lower therefore signals higher affinity.
